# Screens as filed in PubChem BioAssay.
# TRPC4 agonist = activators of mouse TRPC4 channel. Q9QUQ5. HEK293 TRPC4beta/mu-opioid, Fluo4 calcium fluorescence; active compounds read high. B-score at 10 µM. 310,000 compounds, 0.49% hits. AID 2237;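 active = B-score above 5 SD of library B-scores, and initial fluorescence ratio not above library mean plus 5 SD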;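 note: positive B-score marks a calcium rise read as TRPC4 activation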
#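 Assay system – TRPC4beta and mu-opioid receptor HEK293 stable cells · Measured by – Fluo4 fluorescence, kinetic · Schedule – dye loading 45 min room temperature, 110 s kinetic read · Read-out – B-scored integrated calcium fluorescence ratio · Controls – buffer and maximal DAMGO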
# TRPC4 inh = TRPC4 (mouse) channel inhibition; Q9QUQ5; B-score at 10 µM; HEK293 TRPC4beta/mu-opioid, DAMGO-evoked Fluo4 calcium flux; active compounds read low; 300,000 compounds, 0.39% hits; AID 2247;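 active = B-score over 3 SD under the library average, no early fluorescence shift, positive overall ratio signal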
#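 Material: HEK293 cells with stable TRPC4beta plus mu-opioid receptor expression; probe or stimulus: DAMGO in two steps, submaximal then maximal; technique: Fluo4 calcium fluorescence by kinetic imaging, 5 s 1 Hz baseline; measure: integrated fluorescence ratio relative to baseline, converted to per-well B score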
# Kir21 block = Kir2.1 (mouse) channel inhibition | AID 1672 | B-score at 10 µM | P35561 | HEK293-Kir2.1, FluxOR thallium flux fluorescence; active compounds read low | 310,000 compounds, 0.85% hits;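 active = fluorescence ratio B-score at or below minus 3 SD of library scores, with starting-brightness B-score within 2 SD, cut at about -4.2 in these data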;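 note: channel flux triggered by added potassium and thallium sulfate stimulus; B-score of peak minus minimum fluorescence over baseline after thallium stimulus; more negative B-score means stronger Kir2.1 block with less thallium influx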
# TRPC6 inh = mouse TRPC6 channel inhibition; 310,000 compounds, 1.1% hits; HEK293-TRPC6, membrane potential dye, ACh-evoked depolarization; active compounds read low; Q61143; B-score at 10 µM;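 active = B-score under library mean minus 3 SD, initial fluorescence not abnormally high, positive integrated signal ratio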;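 note: B-score derived from integrated fluorescence ratio over the kinetic read; more negative B-score means stronger inhibition of depolarization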
# TRPC4 potent = allosterically enhances the mouse TRPC4 cation channel | Q9QUQ5 | HEK293 TRPC4beta/mu-opioid, DAMGO EC20, Fluo-4 Ca2+ flux; active compounds read high | B-score at 10 µM | 310,000 compounds, 0.42% hits;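 active = B-score of calcium response area above 5 SD of library B-scores, with initial fluorescence ratio within 5 SD of library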;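 note: B-score of integrated fluorescence ratio over time as area under calcium response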
# TRPC6 activator = activates the mouse TRPC6 cation channel; Q61143; HEK293-TRPC6 membrane potential dye fluorescence; active compounds read high; B-score at 10 µM; 310,000 compounds, 0.13% hits; AID 2550;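 active = B-score of the integrated fluorescence ratio above library mean plus 3 SD, and starting fluorescence ratio within library mean plus 5 SD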;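 note: higher score means more depolarization so channel activation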
# An asterisk follows results filed as active; i = inactive. Sampled rows, rich in hits. Any-hit rate of the full collection: about 2.9%.
SMILES,TRPC4 agonist,TRPC4 inh,Kir21 block,TRPC6 inh,TRPC4 potent,TRPC6 activator
O=C(Nc1nc2ccccc2[nH]1)c1cccs1,i,i,1.1,i,i,i
CC(NC(=O)c1ccco1)C(c1cccs1)N1CCN(c2ccccc2)CC1 (configuration not stated),i,-6*,0.83,i,i,i
COC(=O)c1cc([N+](=O)[O-])ccc1N1CCN(Cc2ccccc2)CC1,i,i,0.71,i,11*,i
CC1(C)CC(=O)N(Cc2ccccc2)C(=O)C1,i,i,0.08,i,i,i
COCCOC(=O)/C(=C/c1ccc(OC(=O)c2ccccc2)cc1)C(C)=O,i,i,-14*,i,i,i
COc1cc(NC(C)CCc2ccccc2)cc(OC)c1OC (configuration not stated),i,i,-0.54,i,i,i
CCOc1cc(CNCCSc2nnnn2C)cc(Br)c1OCc1ccccc1,i,i,-1.7,i,i,i
CCc1cc(OCCOCCN(C)C)ccc1Cl,i,i,0.7,i,15*,i
O=C(c1ccccc1)c1ccc(OCC(O)CNCc2cccc(Cl)c2)cc1 (configuration not stated),i,i,-8.4*,i,i,i
Cc1ccc(C(=O)Nn2cnnc2)c(Cl)c1,i,i,0.06,i,i,i
Cc1ccc(NC(=O)CN2CCN(Cc3ccccc3)CC2)cc1Cl,i,i,-1.9,i,i,i
CNC(=O)c1nnsc1S(=O)c1ccc(Cl)cc1 (configuration not stated),i,i,-7.6*,i,i,i
CCn1c(N2CCN(C(=S)Nc3ccc(OC)cc3)CC2)nc2ccccc21,52*,i,-0.04,i,i,i
N#Cc1cccnc1Nc1ccc(Cl)cc1,i,i,-1.2,i,i,i
Fc1cccc(Nc2c3c(nc4ccccc24)CCC3)c1,i,-7*,-3,i,i,i
COc1ccccc1CNC(=O)CN(C)Cc1ccc(SC)cc1,i,i,-5.4*,i,i,i
O=C(O)CN1C2=NCCCN2c2ccccc21,i,i,0.27,i,i,i
CN(C)CCCOc1ccc2c(c1)Sc1ccccc1CC2=O,i,i,-4.2*,i,i,i
Cc1ccc(CN2CCCC(CO)(Cc3ccccc3C)C2)s1 (configuration not stated),i,i,-4.4*,i,i,i
COCCN(Cc1cccs1)S(=O)(=O)c1csc(C(N)=O)c1,i,i,-1.1,i,i,i
CC(=O)Nc1ccc(S(=O)(=O)N(C)CC(=O)OCC(=O)N2CCCCC2)cc1,i,i,0,i,i,i
NC(=O)C(c1cccc(Cl)c1)c1ncc(C(F)(F)F)cc1Cl (configuration not stated),i,i,0,i,15*,i
CCCCN(CCCC)NC(=O)c1ccccc1,i,i,-1.6,i,i,i
Clc1ccc(C[n+]2cc(-c3ccccc3)n3c2CCC3)cc1Cl,i,-6*,0.2,i,i,i
Cc1ccc(NC(=O)C2CCCN2C(=O)NCc2ccccc2)cc1 (configuration not stated),i,i,0.18,i,i,i
SMILES,TRPC4 agonist,TRPC4 inh,Kir21 block,TRPC6 inh,TRPC4 potent,TRPC6 activator
O=C(NCc1ccccc1)NC1(C(=O)Nc2ccc3c(c2)OCCO3)CCCCC1,i,i,0.84,i,i,i
CCC(C)C(=O)N1c2ccccc2C(=C2SC(C(=O)OC)=C(C(=O)OC)S2)C(=S)C1(C)C (configuration not stated),i,i,-0.09,i,i,i
CCn1c(N2CCN(C(=O)/C=C/c3ccccc3)CC2)nc2ccccc21,94*,i,-0.63,i,i,i
COc1cc2nc(N3CCN(c4cc(C)ccc4C)CC3)nc(N)c2cc1OC,i,i,-1.6,i,i,i
COc1cc(CNCCO)cc(Cl)c1OCc1ccc(Cl)cc1Cl,i,i,-11*,i,i,i
COc1ccc(OCCN(C)Cc2c(O)ccc3ccccc23)cc1,i,i,-0.69,i,18*,i
COc1ccc(NC(=O)C2C3C=CC(C3)C2C(=O)NCc2ccco2)c(OC)c1 (configuration not stated),i,i,-0.78,i,i,i
CCCCCCCNC(=O)C1(CC2CC(c3cccc(Br)c3)=NO2)CCN(C(=O)c2ccccc2)CC1 (configuration not stated),i,i,0.2,i,i,i
Cc1noc(C)c1CSCC(=O)Nc1ccccc1N1CCCCC1,i,i,-9.9*,i,i,i
COc1ccc(C(=O)Nc2nccs2)cc1,i,i,-0.24,i,i,i
N#Cc1ccc(/C=C/C(=O)c2ccccc2)cc1,i,i,-2.6,i,i,i
CCOc1ccc(-n2cnnn2)cc1S(=O)(=O)NCc1ccccc1,i,-7*,-0.93,i,i,i
CCCCCCCNC(=O)C1(CC2CC(c3cccc(Br)c3)=NO2)CCNCC1 (configuration not stated),i,i,-11*,i,i,i
CCOC(=O)c1c(C)oc2c1c(CN1CCN(C(=O)OCC)CC1)c(O)c1ccccc12,i,i,-0.03,i,i,i
Cc1[nH]n(-c2ccccc2)c(=O)c1CCO,i,i,1.2,i,i,i
COc1ccc(C(CNC(=S)NCc2ccccc2)N2CCCC2)cc1 (configuration not stated),i,-6*,-3.2,i,i,i
CC1=CC(C)(C)N2C(=O)C3(SCC(=O)N3c3ccc(O)cc3)c3cc(C)cc1c32 (configuration not stated),i,i,-1.7,i,10*,i
COC(=O)c1c(NC(=O)c2ccccc2)sc2c1CC(C)(C)OC2,i,i,0.16,i,i,i
CCCCN(C(=O)COc1ccc(C)cc1OC)c1c(N)n(CCC)c(=O)[nH]c1=O,i,i,-0.26,i,i,i
Cc1cccc(C(=O)Nc2sc(-c3ccccc3)cc2C(=O)O)c1,i,-6*,-1.2,i,i,i
